Measurements from different studies.
Lines come from different studies, so protocols differ.

| SMILES | species | medium | route | dose | notes | Tmax [h] |
| --- | --- | --- | --- | --- | --- | --- |
| Nc1cc(C(F)(F)F)c(-c2cc(N3CCOCC3)nc(N3CCOCC3)n2)cn1 | human | plasma | oral | 50 mg/day | patients | 1.02 |
| C/C(=C\c1csc(C)n1)[C@@H]1C[C@@H]2O[C@]2(C)CCC[C@H](C)[C@H](O)[C@@H](C)C(=O)C(C)(C)[C@@H](O)CC(=O)N1 | human | plasma | intravenous | 20 mg/m² | patients | 1 |
| C[C@@]1(c2cc(NC(=O)c3ccc(C#N)cn3)ccc2F)C=CSC(N)=N1 | human | plasma | oral | 150 mg | single dose | 1.5 |
| CC(=O)Oc1ccccc1C(=O)O | human | plasma | oral | 650 mg | healthy volunteers | 2.5 |
| c1cnc2ccc(Nc3nc(NC4CC4)c4nc[nH]c4n3)cc2c1 | human | plasma | oral | 400 mg/m² | patients | 6.5 |
| COc1ccc([C@@H]2CN(C(=O)[C@@H](O)CO)C[C@@]2(C)[C@@H](C)O)cc1OC1CN(c2ccc(C)cn2)C1 | human | plasma | oral | 1.5 mg | single dose, healthy volunteers | 1 |
| CCCCOC(=O)N1CCN(C(=O)[C@H](CP(=O)(O)O)NC(=O)c2cc(N3CC[C@H](OC)C3)nc(-c3ccccc3)n2)CC1 | human | plasma | subcutaneous | 8 mg | single dose | 0.667 |
| CCOc1cc2ncc(C#N)c(Nc3ccc(OCc4ccccn4)c(Cl)c3)c2cc1NC(=O)/C=C/[C@H]1CCCN1C | human | plasma | oral | 80 mg | single dose | 4.98 |
| CO[C@@H]1[C@H](OC(=O)N2CC(CCN3CCOCC3)C2)CC[C@]2(CO2)[C@H]1[C@@]1(C)O[C@@H]1CC=C(C)C | human | plasma | subcutaneous | 0.2 mg | single dose, healthy volunteers | 0.28 |
| CC(C)(Sc1ccncc1-c1ccc(C#N)c2ccccc12)C(=O)O | male human | plasma | oral | 40 mg | single dose, fasted, healthy volunteers | 0.75 |
| C[C@@H](Nc1cc(F)cc(F)c1)c1cc(C(=O)N(C)C)cc2c(=O)cc(N3CCOCC3)oc12 | human | plasma | oral | 240 mg | single dose, patients | 1.75 |
| CS(=O)(=O)CCC#N | human | plasma | oral | 300 mg | single dose, fasted | 1.5 |
| CCO[C@H]1CCN(Cc2c(OC)cc(C)c3[nH]ccc23)[C@H](c2ccc(C(=O)O)cc2)C1 | human | plasma | oral | 200 mg | multiple doses, twice daily, patients | 2 |
| CCc1nc(C(N)=O)c(Nc2ccc(N3CCC(N4CCN(C)CC4)CC3)c(OC)c2)nc1NC1CCOCC1 | human | plasma | oral | 120 mg | multiple doses, patients | 3.03 |
| C#C[C@]1(COP(=O)(O)OP(=O)(O)OP(=O)(O)O)O[C@@H](n2cnc3c(N)nc(F)nc32)C[C@@H]1O | human | plasma | oral | 15 mg | single dose | 6 |
| CO[C@H]1/C=C\C=C(/C)C(=O)NC2=CC(=O)C(NCCN(C)C)=C(C[C@@H](C)C[C@H](OC)[C@H](O)[C@@H](C)/C=C(\C)[C@@H]1OC(N)=O)C2=O | human | plasma | intravenous | 12 mg/m² | patients, infusion | 1 |

| SMILES | species | medium | route | dose | notes | Tmax [h] |
| --- | --- | --- | --- | --- | --- | --- |
| C=CC(=O)N(C)CCOc1c(N)ncnc1-c1cc(F)cc(NC(=O)c2ccc(C3CC3)cc2F)c1C | human | blood | oral | 1.5 mg | single dose, healthy volunteers | 0.5 |
| CC(C)(O)c1ccccc1-c1ccc2[nH]c(/C=C/c3ccc(C(F)(F)F)cc3)nc2c1 | male human | plasma | oral | 5 mg | single dose, fasted | 3.95 |
| Oc1cc(O)c2c(c1)O[C@@H](c1ccc(O)c(O)c1)[C@@H](O)C2 | human | plasma | oral | 30 mg | single dose | 1 |
| COc1cc(N2CCC(N3CCN(C)CC3)CC2)ccc1Nc1ncnc(Nc2ccccc2S(=O)(=O)C(C)C)n1 | human | plasma | oral | 200 mg | multiple doses, patients | 2.96 |
| COC(=O)N[C@@H](C)CNc1nccc(-c2cn(C(C)C)nc2-c2cc(Cl)cc(NS(C)(=O)=O)c2F)n1 | human | plasma | oral | 50 mg | single dose | ~1.5 |
| O=C(Nc1c(Cl)cncc1Cl)c1ccc(OC(F)F)c(OCC2CC2)c1 | human | plasma | oral | 0.25 mg | single dose | 0.75 |
| CC(C)n1cc(C#N)c2cc(-n3cc(C(=O)O)cn3)ccc21 | human | plasma | oral | 800 mg | multiple doses, once daily, steady state | 4 |
| CCc1nc2c(C)cc(N3CCN(CC(=O)N4CC(O)C4)CC3)cn2c1N(C)c1nc(-c2ccc(F)cc2)c(C#N)s1 | human | plasma | oral | 1500 mg | fed, healthy volunteers | 2 |
| O=C(O)C[C@H](O)C[C@H](O)/C=C/c1c(C2CC2)nc2ccccc2c1-c1ccc(F)cc1 | human | plasma | oral | 2 mg | single dose, fasted, healthy volunteers, tablet | 1.17 |
| CC(C)[C@](O)(c1ccc2cc(OC(F)F)c(OC(F)F)cc2c1)c1c[nH]nn1 | female human | plasma | oral | 750 mg | single dose | 3 |
| Cc1nc(-c2cn3c(n2)-c2ccc(-c4cnn(C(C)(C)C(N)=O)c4)cc2OCC3)n(C(C)C)n1 | human | plasma | oral | 2 mg | patients | 3.97 |
| CC(C)[C@H](N)C(=O)NCCCS(=O)(=O)O | human | plasma | oral | 171 mg | multiple doses, twice daily, fasted | 0.5 |
| NS(=O)(=O)NCCNc1nonc1C(=NO)Nc1ccc(F)c(Br)c1 | human | plasma | oral | 500 mg | multiple doses, twice daily, steady state, patients | 2 |
| Cn1cc(-c2ccc(S(=O)(=O)[C@@H]3C[C@@H](C(=O)NC4(C#N)CC4)N(C(=O)C4(C(F)(F)F)CC4)C3)c(C(F)(F)F)c2)cn1 | human | plasma | oral | 100 mg | single dose, fed | 5 |
| Cc1nc(NC(=O)N2CCC[C@H]2C(N)=O)sc1-c1ccnc(C(C)(C)C(F)(F)F)c1 | human | plasma | oral | 90 mg | patients | 2 |
| FC(F)(F)c1ccc(CNc2ccc(Cc3c[nH]c4ncc(Cl)cc34)cn2)cn1 | human | plasma | oral | 600 mg | single dose, healthy volunteers | 2.5 |
